# Published values gathered from unrelated publications.
# Observed: cell growth or viability
Structure (SMILES),cell line,technique,time,notes,quantity,result
C=C(F)C(=O)N1CCN(c2nc(OC[C@@H]3CCCN3C)nc3c2CCN(c2cccc4cccc(Cl)c24)C3)C[C@@H]1CC#N,SW480,ATP luminescence,,3D culture,IC50,> 1000 nM
Cc1noc2c1-c1ccccc1C(c1ccc(Cl)cc1)=N[C@H]2CC(N)=O,Kasumi 1,ATP luminescence,72 h,,IC50,263 nM
CC1(C)CCC(CN2CCN(c3ccc(C(=O)NS(=O)(=O)c4ccc(NCC5CCOCC5)c([N+](=O)[O-])c4)c(Oc4cnc5[nH]ccc5c4)c3)CC2)=C(c2ccc(Cl)cc2)C1,Toledo,ATP luminescence,48 h,,IC50,71 nM
COc1cc2c3c(n(CCCNC(C)C)c(=O)c2cc1OC)-c1nc2c(cc1C3=O)OCO2,Kasumi 1,MTS,72 h,,IC50,432 nM
O=C(NO)c1ccc(CNc2nc3cccc(-c4ccc5c(c4)OCO5)n3n2)cc1,A498,SRB,,,GI50,510 nM
C=CC(=O)NC1CCN(c2ncc3ncnc(Nc4ccc(Oc5ccc6c(c5)ncn6C)c(C)c4)c3n2)CC1,GP2d,,,,EC50,12300 nM
CC1(CN)CCN(c2cnc3c(Sc4ccncc4Cl)n[nH]c3n2)CC1,HGC-27,CCK-8,96 h,,IC50,4830 nM
Cc1cccc(-c2[nH]c(CNc3ccccc3F)nc2-c2ccc3ncnn3c2)n1,MM1.S,XTT,,,IC50,~1500 nM
CC(C)c1ccccc1[C@@H]1CCCN1C1CC2(CCN(c3ccc(C(=O)NS(=O)(=O)c4ccc(NC[C@H]5CC[C@](C)(O)CC5)c([N+](=O)[O-])c4)c(Oc4cnc5[nH]ccc5c4)c3)CC2)C1,Toledo,ATP luminescence,48 h,,IC50,4.6 nM
C=CC(=O)N1CCN(c2nc(=O)n(-c3c(C)ccnc3C(C)C)c3nc(-c4c(O)cccc4F)c(F)cc23)[C@@H](C)C1,SW480,ATP luminescence,,,IC50,> 10000 nM
Nc1cccc2c1C(=O)N(C1CCC(=O)NC1=O)C2=O (stereo not drawn),MM1.S,XTT,,,IC50,~300 nM
COc1cc2c3c(n(CCCNCCO)c(=O)c2cc1OC)-c1nc2c(cc1C3=O)OCO2,Kasumi 1,MTS,72 h,,IC50,530 nM
